Laboratory results as given in ChEMBL document CHEMBL1126707, “Tetrapeptide tachykinin antagonists: synthesis and modulation of the physicochemical and pharmacological properties of a new series of partially cyclic analogs” (J Med Chem, 1993).
pIC50, pKi: −log10 of the molar value. Values after ≈ are worked out from the molar mass of the structure shown. Blank lines part the entries; values can stand above or below the compound they belong to.

Columns and labels:
[1] = Solubility was evaluated; assay type: physicochemical
[2] = biological target: T1, Neuromedin-K receptor (Rattus norvegicus, UniProt P16177); assay: Tested for antagonist activity against NK-3 receptor in rat portal vein by using Neurokinin B as agonist; assay type: functional; conditions: read-out: pA2 (converted)
T1 sequence (P16177 whole entry): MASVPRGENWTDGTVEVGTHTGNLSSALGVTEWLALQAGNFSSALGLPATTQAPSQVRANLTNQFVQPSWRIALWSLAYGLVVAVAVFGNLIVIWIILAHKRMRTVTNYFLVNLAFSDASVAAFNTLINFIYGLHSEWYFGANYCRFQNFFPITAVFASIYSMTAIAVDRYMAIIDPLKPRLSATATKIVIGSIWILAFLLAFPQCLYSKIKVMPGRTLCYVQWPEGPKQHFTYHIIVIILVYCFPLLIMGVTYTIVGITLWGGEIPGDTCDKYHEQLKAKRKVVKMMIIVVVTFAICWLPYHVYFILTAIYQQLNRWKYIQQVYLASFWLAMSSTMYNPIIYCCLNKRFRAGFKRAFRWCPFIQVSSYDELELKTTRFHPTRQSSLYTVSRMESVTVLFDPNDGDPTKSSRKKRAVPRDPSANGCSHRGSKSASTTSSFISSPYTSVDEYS
Method in brief: (§1)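 Isolated-organ contractile bioassays: SP on rabbit vena cava (NK-1), neurokinin A on rabbit pulmonary artery (NK-2), neurokinin B on rat portal vein (NK-3); antagonist apparent affinity expressed as pA2 by Schild plot.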

[3] = biological target: T2, Substance-K receptor (Homo sapiens, UniProt P21452); assay: Tested for binding affinity against human NK-2 receptor transfected on CHO cells using [125I]-His] NKA as radioligand; assay type: cell-based
T2 sequence (P21452 whole entry): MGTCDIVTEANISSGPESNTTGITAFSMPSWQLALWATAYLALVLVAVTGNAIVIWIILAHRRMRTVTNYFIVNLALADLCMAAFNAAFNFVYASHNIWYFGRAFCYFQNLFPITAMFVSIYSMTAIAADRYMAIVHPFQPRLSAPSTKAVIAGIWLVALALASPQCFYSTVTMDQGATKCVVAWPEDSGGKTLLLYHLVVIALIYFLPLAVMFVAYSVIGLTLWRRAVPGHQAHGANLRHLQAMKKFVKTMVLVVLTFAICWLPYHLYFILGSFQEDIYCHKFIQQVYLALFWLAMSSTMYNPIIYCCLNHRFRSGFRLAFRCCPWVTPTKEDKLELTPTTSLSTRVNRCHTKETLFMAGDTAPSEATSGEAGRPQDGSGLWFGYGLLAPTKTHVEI

[4] = test system: Mus musculus; assay: Tested for antinociceptive activity against mouse hotplate test for 10 min after intravenous injection at 0.5 mg/kg
[5] = biological target: T3, Substance-K receptor (Rattus norvegicus, UniProt P16610); assay: Tested for binding affinity against rat NK-2 receptor transfected on CHO cells using [125I]-His] NKA as radioligand; assay type: cell-based
T3 sequence (P16610 whole entry): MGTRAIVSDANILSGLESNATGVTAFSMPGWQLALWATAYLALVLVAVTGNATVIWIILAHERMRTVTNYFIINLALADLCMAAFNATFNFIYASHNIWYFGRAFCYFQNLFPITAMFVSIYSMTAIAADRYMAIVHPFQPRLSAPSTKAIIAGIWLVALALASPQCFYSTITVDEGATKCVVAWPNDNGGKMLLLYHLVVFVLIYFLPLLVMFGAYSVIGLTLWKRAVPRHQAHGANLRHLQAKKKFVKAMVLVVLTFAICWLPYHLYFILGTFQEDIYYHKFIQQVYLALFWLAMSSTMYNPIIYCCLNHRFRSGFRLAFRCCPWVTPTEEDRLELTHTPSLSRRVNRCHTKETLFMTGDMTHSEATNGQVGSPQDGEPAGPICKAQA

[6] = biological target: T4, Substance-K receptor (Oryctolagus cuniculus, UniProt P79218); assay: Tested for antagonist activity against NK-2 receptor in rabbit pulmonary artery by using Neurokinin A as agonist; assay type: functional; conditions: read-out: pA2 (converted); method in brief: as §1
T4 sequence (P79218 whole entry): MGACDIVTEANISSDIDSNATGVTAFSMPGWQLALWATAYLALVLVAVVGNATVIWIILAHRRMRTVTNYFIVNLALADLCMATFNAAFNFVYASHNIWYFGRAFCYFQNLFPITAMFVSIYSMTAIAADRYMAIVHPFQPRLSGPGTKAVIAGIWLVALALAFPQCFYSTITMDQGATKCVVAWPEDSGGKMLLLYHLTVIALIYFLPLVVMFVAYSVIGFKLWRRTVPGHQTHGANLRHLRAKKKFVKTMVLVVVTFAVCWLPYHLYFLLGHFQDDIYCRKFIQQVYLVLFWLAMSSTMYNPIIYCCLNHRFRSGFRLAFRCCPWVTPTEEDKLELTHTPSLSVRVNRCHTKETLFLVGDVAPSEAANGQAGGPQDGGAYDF

[7] = test system: Mus musculus; assay: Tested for antinociceptive activity against mouse hotplate test for 60 min after oral administration of 40 mg/kg; assay type: functional
Method in brief: (§2)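 Male CD1 mice (25-30 g) on a 55 ± 0.2 °C plate; forepaw-licking latency measured 60 min after oral 40 mg/kg given in water (soluble) or 0.2% hydroxypropylcellulose (insoluble); % increase of reaction time versus vehicle controls; groups of 12 animals; Dunnett t-test.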

[8] = biological target: Substance-P receptor (Rattus norvegicus, UniProt P14600); assay: Tested for binding affinity against rat NK-1 receptor
Sequence of Substance-P receptor (Rattus norvegicus, UniProt P14600) (P14600 whole entry): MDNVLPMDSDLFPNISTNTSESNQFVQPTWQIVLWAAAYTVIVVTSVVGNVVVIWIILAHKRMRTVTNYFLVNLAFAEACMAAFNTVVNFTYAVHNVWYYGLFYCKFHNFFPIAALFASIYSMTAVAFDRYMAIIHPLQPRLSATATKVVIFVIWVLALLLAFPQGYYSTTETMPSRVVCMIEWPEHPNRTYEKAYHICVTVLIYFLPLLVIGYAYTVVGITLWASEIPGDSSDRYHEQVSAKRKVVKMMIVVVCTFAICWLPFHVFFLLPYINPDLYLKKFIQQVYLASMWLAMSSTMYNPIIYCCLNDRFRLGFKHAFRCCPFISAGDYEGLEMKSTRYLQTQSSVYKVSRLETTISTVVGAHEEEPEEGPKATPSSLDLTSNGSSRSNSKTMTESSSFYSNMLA

[9] = test system: Mus musculus; assay: Tested for antinociceptive activity against mouse hotplate test for 60 min after oral administration of 40 mg/kg (P*<0.05); assay type: functional; method in brief: as §2
[10] = biological target: Substance-P receptor (Oryctolagus cuniculus); assay: Tested for antagonist activity against NK1 receptor in rabbit vena cava by using substance P (SP) as agonist; conditions: read-out: pA2 (converted)
[11] = species: Rattus norvegicus; assay: Tested for its ability to promote degranulation of rat peritoneal mast cells; assay type: functional, cell-based
Method in brief: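 Peritoneal mast cells lavaged from male Sprague-Dawley rats (350-400 g), buffer pH 6.8, 2 × 10^4 cells/mL, preincubated 10 min at 37 °C, then exposed to compound (10^-7 to 10^-4 M, in water or DMSO) 10 min at 37 °C; iced, centrifuged; histamine in supernatant and pellet measured fluorimetrically with o-phthalaldehyde, as % of total.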

[12] = biological target: T2, Substance-K receptor; assay: Tested for binding affinity against human NK-2 receptor
[13] = biological target: T3, Substance-K receptor; assay: Tested for binding affinity against rat NK-2 receptor
[14] = test system: Mus musculus; assay: Tested for antinociceptive activity against mouse hotplate test for 10 min after intravenous injection at 0.5 […] (P*<0.05); assay type: functional
[15] = biological target: Substance-P receptor (Homo sapiens, UniProt P25103); assay: Tested for binding affinity against human NK-1 receptor
Sequence of Substance-P receptor (Homo sapiens, UniProt P25103) (P25103 whole entry): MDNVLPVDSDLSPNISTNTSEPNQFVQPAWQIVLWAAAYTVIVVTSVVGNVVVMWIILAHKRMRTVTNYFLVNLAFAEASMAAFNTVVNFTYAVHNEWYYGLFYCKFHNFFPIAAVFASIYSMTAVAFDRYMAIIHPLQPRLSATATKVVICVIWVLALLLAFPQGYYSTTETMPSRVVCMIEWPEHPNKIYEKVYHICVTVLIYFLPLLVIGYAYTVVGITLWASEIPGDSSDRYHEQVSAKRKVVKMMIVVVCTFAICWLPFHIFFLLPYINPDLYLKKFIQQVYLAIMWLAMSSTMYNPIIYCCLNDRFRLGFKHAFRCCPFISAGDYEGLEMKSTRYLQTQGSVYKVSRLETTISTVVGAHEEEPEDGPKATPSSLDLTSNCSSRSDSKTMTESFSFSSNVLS

[16] = Binding affinity by displacement of tritiated substance P from its binding sites on membrane preparations from mouse brain; assay type: tissue-based
[17] = Binding affinity by displacement of tritiated substance P from its binding sites on membrane preparations from rat brain; assay type: tissue-based

Structure (SMILES): CN(Cc1ccccc1)C(=O)[C@H](Cc1ccccc1)NC(=O)[C@@H](Cc1cn(C(=O)OCCCCCCN)c2ccccc12)NC(=O)C[C@@H]1NC(=O)[C@@H]2C3CCC(CC3)N2C1=O
solubility [1]: 40 mg/mL (≈ 48.1 mM)
pIC50 [8]: 5.50
Kb [2]: 10 µM
Increase [9]: 62%
Kb [10]: 0.0398 µM
pIC50 [11]: 4.89
pIC50 [12]: 7.34
pIC50 [13]: 6.61
Increase [14]: 40%
Kb [6]: 10 µM
pIC50 [15]: 7.47

Structure (SMILES): CN(Cc1ccccc1)C(=O)[C@H](Cc1ccccc1)NC(=O)[C@@H](Cc1cn(C(=O)CCCCCCN)c2ccccc12)NC(=O)C[C@@H]1NC(=O)[C@@H]2C3CCC(CC3)N2C1=O
solubility [1]: 43 mg/mL (≈ 52.7 mM)
Kb [2]: 2 µM
Increase [9]: 62%
pIC50 [11]: 4.89
pIC50 [12]: 7.35
pIC50 [13]: 6.73
Increase [14]: 54%
Kb [6]: 20 µM

Structure (SMILES): CN(Cc1ccccc1)C(=O)[C@H](Cc1ccccc1)NC(=O)[C@@H](Cc1cn(C(=O)OC(C)(C)C)c2ccccc12)NC(=O)C[C@@H]1NC(=O)[C@@H]2C3CCC(CC3)N2C1=O
solubility [1]: < 0.01 mg/mL
Kb [2]: 1.26 µM
Kb [10]: 0.126 µM
Kb [6]: 12.6 µM

Structure (SMILES): COC(=O)n1cc(C[C@@H](NC(=O)C[C@@H]2NC(=O)[C@@H]3C4CCC(CC4)N3C2=O)C(=O)N[C@@H](Cc2ccccc2)C(=O)N(C)Cc2ccccc2)c2ccccc21
solubility [1]: < 0.01 mg/mL
Kb [2]: 0.158 µM
Kb [10]: 0.1 µM
Kb [6]: 15.8 µM

Structure (SMILES): CSCC[C@@H](NC(=O)[C@H](CC(C)C)NC(=O)CNC(=O)[C@H](Cc1ccccc1)NC(=O)[C@H](Cc1ccccc1)NC(=O)[C@H](CCC(N)=O)NC(=O)[C@H](CCC(N)=O)NC(=O)[C@@H]1CCCN1)C(N)=O
pKi [16]: 6.12
pKi [17]: 6.12

Now from value to compound, other results behind:

solubility [1]: < 0.01 mg/mL
Kb [2]: 7.94 µM
pIC50 [3]: 7.10
pIC50 [5]: 6.31
Kb [6]: 10 µM
Structure (SMILES): CN(Cc1ccccc1)C(=O)[C@H](Cc1ccccc1)NC(=O)[C@@H](Cc1cn(C)c2ccccc12)NC(=O)C[C@@H]1NC(=O)[C@@H]2C3CCC(CC3)N2C1=O
Increase [4]: 17%
Increase [7]: 10%

solubility [1]: < 0.01 mg/mL
Kb [2]: 0.1 µM
Kb [10]: 0.0501 µM
Kb [6]: 0.126 µM
Structure (SMILES): CC(=O)n1cc(C[C@@H](NC(=O)C[C@@H]2NC(=O)[C@@H]3C4CCC(CC4)N3C2=O)C(=O)N[C@@H](Cc2ccccc2)C(=O)N(C)Cc2ccccc2)c2ccccc21
